# Test results from ChEMBL document CHEMBL1800075, “Tricyclic imidazole antagonists of the Neuropeptide S Receptor” (Bioorg Med Chem Lett, 2010).
# pIC50: −log10 of the molar value.
# Target: T1, Neuropeptide S receptor (Homo sapiens, UniProt Q6W5P4)
# T1 sequence (Q6W5P4 whole entry): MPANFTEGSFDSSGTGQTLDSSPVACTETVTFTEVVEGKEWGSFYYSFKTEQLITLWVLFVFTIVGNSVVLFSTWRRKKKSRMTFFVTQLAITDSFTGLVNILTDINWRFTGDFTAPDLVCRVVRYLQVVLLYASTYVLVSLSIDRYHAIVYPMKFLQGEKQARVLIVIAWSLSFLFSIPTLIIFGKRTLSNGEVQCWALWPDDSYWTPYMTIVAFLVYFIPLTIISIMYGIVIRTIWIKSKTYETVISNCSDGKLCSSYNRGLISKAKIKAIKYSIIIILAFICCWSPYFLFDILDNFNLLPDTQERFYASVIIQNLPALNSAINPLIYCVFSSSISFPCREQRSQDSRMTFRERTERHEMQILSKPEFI
# Assay: Antagonist activity at human recombinant NPS receptor expressed in CHOK1 cells assessed as inhibition of NPS-induced calcium mobilization by FLIPR assay
# Type: functional, cell-based, CHO-K1
# Conditions: not given
# Outline: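 Dual-sequence FLIPR Ca2+ mobilization on CHOK1 cells expressing recombinant NPSR, plated 24 h ahead at 15 K cells/well. Cells washed and loaded with Fluo4AM for 1 h at 37 °C, 5% CO2. Inhibition taken relative to NPS-stimulated control wells; IC50 from 4-parameter logistic fits; mean ± S.D. of multiple determinations.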
row,pIC50,Compound
1,6.90,CC(C1CCN(C(=O)CCC2(c3ccc(Cl)cc3)c3ccccc3-c3nccn32)CC1)N1CCCC1 (mixture of isomers)
2,5.66,Brc1ccc(C2(Cc3ccccc3)c3ccccc3-c3nccn32)nc1 (stereo not given)
3,6.47,Fc1ccc(C2(Cc3ccccc3)c3ccccc3-c3nccn32)cc1 (stereo not given)
4,7.34,COc1cccc2c1C(CC1CCOCC1)(c1ccc(Cl)cc1)n1ccnc1-2 (stereo not given)
5,7.04,Brc1ccc(C2(CC3CCOCC3)c3ccccc3-c3nccn32)cc1 (racemic)
6,7.30,COc1ccc2c(c1)C(CCC(=O)N1[C@H](C)CC[C@@H]1C)(c1ccc(Cl)cc1)n1ccnc1-2 (stereo not given in full)
7,7.37,CCN(CC)C(=O)CCC1(c2ccc(Cl)cc2)c2c(OC)cccc2-c2nccn21 (stereo not given)
8,5.50,N#Cc1cccc(C2(Cc3ccccc3)c3ccccc3-c3nccn32)c1 (stereo not given)
9,6.42,Brc1ccc(C2(Cc3ccccc3)c3ccccc3-c3nccn32)cc1 (racemic)
10,6.41,N#Cc1ccc(C2(Cc3ccccc3)c3ccccc3-c3nccn32)cc1 (stereo not given)
11,6.45,Brc1ccc(C2(Cc3cccnc3)c3ccccc3-c3nccn32)cc1 (racemic)
12,7.05,"CCN(CC)C(=O)CCC1(c2ccc(Cl)cc2)c2ccccc2-c2nccn21 (single isomer, unassigned)"
13,6.20,N#Cc1ccc(C2(CC3CCOCC3)c3ccccc3-c3nccn32)cc1 (stereo not given)
14,7.09,COc1ccc2c(c1)C(CC1CCOCC1)(c1ccc(Cl)cc1)n1ccnc1-2 (stereo not given)
15,6.18,Fc1ccc(C2(CC3CCOCC3)c3ccccc3-c3nccn32)cc1 (stereo not given)
16,7.04,C[C@@H]1CC[C@H](C)N1C(=O)CCC1(c2ccc(Cl)cc2)c2ccccc2-c2nccn21 (mixture of isomers)
17,6.86,CCN(C(=O)CCC1(c2ccc(Cl)cc2)c2ccccc2-c2nccn21)C(C)C (racemic)

# Tested on: not listed separately
# Assay: Unbound fraction in rat plasma by ultracentrifugation
# Type: ADME, cell-free
# Conditions: not given
row,fraction unbound,Compound
1,0.081,CC(C1CCN(C(=O)CCC2(c3ccc(Cl)cc3)c3ccccc3-c3nccn32)CC1)N1CCCC1 (mixture of isomers)
2,0.008,COc1cccc2c1C(CC1CCOCC1)(c1ccc(Cl)cc1)n1ccnc1-2 (stereo not given)
3,0.19,Brc1ccc(C2(CC3CCOCC3)c3ccccc3-c3nccn32)cc1 (racemic)
4,0.007,COc1ccc2c(c1)C(CCC(=O)N1[C@H](C)CC[C@@H]1C)(c1ccc(Cl)cc1)n1ccnc1-2 (stereo not given in full)
5,0.013,CCN(CC)C(=O)CCC1(c2ccc(Cl)cc2)c2c(OC)cccc2-c2nccn21 (stereo not given)
6,0.17,N#Cc1ccc(C2(Cc3ccccc3)c3ccccc3-c3nccn32)cc1 (stereo not given)
7,0.021,Brc1ccc(C2(Cc3cccnc3)c3ccccc3-c3nccn32)cc1 (racemic)
8,0.022,"CCN(CC)C(=O)CCC1(c2ccc(Cl)cc2)c2ccccc2-c2nccn21 (single isomer, unassigned)"
9,0.016,COc1ccc2c(c1)C(CC1CCOCC1)(c1ccc(Cl)cc1)n1ccnc1-2 (stereo not given)
10,0.006,C[C@@H]1CC[C@H](C)N1C(=O)CCC1(c2ccc(Cl)cc2)c2ccccc2-c2nccn21 (mixture of isomers)
11,0.007,CCN(C(=O)CCC1(c2ccc(Cl)cc2)c2ccccc2-c2nccn21)C(C)C (racemic)

# Target: rat MDR1 (ABCB1, P-glycoprotein) (Rattus norvegicus, UniProt P43245)
# Assay: Permeability of the compound assessed as rat MDR1-mediated directional transport ratio by cell based assay
# Conditions: not told
# Outline: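 Rat MDR1 directional transport ratio, calculated as (B–A)/(A–B). Average of three experiments; interassay variability 20%.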
# Sequence of rat MDR1 (ABCB1, P-glycoprotein) (P43245 whole entry): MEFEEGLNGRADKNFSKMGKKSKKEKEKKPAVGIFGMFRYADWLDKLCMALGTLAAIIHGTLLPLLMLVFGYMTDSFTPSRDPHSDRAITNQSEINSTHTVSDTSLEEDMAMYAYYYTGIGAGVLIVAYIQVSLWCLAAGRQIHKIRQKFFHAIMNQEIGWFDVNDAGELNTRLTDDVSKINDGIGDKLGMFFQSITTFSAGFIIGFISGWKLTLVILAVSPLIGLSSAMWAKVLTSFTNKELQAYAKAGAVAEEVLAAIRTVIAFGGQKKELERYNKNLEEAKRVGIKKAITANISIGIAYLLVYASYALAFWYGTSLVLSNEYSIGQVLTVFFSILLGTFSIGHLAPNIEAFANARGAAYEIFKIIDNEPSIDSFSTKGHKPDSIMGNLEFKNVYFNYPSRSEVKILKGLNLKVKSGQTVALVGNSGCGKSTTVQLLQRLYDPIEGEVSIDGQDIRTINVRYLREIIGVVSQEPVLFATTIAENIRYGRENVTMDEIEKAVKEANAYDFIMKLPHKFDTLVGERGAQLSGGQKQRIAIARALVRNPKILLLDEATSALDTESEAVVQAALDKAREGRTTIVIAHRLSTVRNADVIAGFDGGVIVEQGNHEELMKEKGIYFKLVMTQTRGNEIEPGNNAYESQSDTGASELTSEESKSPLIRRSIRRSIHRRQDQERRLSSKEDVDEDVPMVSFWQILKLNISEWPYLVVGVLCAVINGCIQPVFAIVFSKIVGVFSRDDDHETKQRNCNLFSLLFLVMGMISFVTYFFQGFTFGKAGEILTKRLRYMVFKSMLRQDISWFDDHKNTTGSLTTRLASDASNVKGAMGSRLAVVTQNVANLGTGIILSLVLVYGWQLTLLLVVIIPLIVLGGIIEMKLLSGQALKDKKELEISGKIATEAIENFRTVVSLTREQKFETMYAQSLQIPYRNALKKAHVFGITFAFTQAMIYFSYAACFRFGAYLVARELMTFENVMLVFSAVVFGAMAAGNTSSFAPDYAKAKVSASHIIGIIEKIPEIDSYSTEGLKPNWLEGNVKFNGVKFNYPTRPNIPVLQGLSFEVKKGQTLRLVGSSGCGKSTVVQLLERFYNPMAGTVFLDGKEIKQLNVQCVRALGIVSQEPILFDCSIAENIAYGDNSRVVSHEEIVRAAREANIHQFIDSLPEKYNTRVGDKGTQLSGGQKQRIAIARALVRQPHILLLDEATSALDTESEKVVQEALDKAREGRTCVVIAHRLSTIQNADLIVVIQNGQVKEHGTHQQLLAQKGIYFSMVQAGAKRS
row,efflux ratio,Compound
1,34.2,CC(C1CCN(C(=O)CCC2(c3ccc(Cl)cc3)c3ccccc3-c3nccn32)CC1)N1CCCC1 (mixture of isomers)
2,1.2,Brc1ccc(C2(CC3CCOCC3)c3ccccc3-c3nccn32)cc1 (racemic)
3,2.2,COc1ccc2c(c1)C(CCC(=O)N1[C@H](C)CC[C@@H]1C)(c1ccc(Cl)cc1)n1ccnc1-2 (stereo not given in full)
4,2.9,CCN(CC)C(=O)CCC1(c2ccc(Cl)cc2)c2c(OC)cccc2-c2nccn21 (stereo not given)
5,0.9,N#Cc1ccc(C2(Cc3ccccc3)c3ccccc3-c3nccn32)cc1 (stereo not given)
6,2.1,Brc1ccc(C2(Cc3cccnc3)c3ccccc3-c3nccn32)cc1 (racemic)
7,2.1,"CCN(CC)C(=O)CCC1(c2ccc(Cl)cc2)c2ccccc2-c2nccn21 (single isomer, unassigned)"
8,1.3,COc1ccc2c(c1)C(CC1CCOCC1)(c1ccc(Cl)cc1)n1ccnc1-2 (stereo not given)
9,1.5,C[C@@H]1CC[C@H](C)N1C(=O)CCC1(c2ccc(Cl)cc2)c2ccccc2-c2nccn21 (mixture of isomers)
10,2.3,CCN(C(=O)CCC1(c2ccc(Cl)cc2)c2ccccc2-c2nccn21)C(C)C (racemic)

# Tested on: not listed separately
# Assay: Passive permeability of the compound
# Type: ADME
# Conditions: not told
row,Papp,Compound
1,31 ×10⁻⁶ cm/s,Brc1ccc(C2(CC3CCOCC3)c3ccccc3-c3nccn32)cc1 (racemic)
2,33 ×10⁻⁶ cm/s,N#Cc1ccc(C2(Cc3ccccc3)c3ccccc3-c3nccn32)cc1 (stereo not given)
3,31 ×10⁻⁶ cm/s,Brc1ccc(C2(Cc3cccnc3)c3ccccc3-c3nccn32)cc1 (racemic)

# Tested on: not listed separately
# Assay: Clearance in iv dosed rat
# Type: ADME, organism-based
# Conditions: in vivo
# Outline: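 IV clearance in rats measured in cassette dosing experiments.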
row,clearance,Compound
1,38 mL/min/kg,CCN(CC)C(=O)CCC1(c2ccc(Cl)cc2)c2ccccc2-c2nccn21 (racemic)
2,38 mL/min/kg,CC(C1CCN(C(=O)CCC2(c3ccc(Cl)cc3)c3ccccc3-c3nccn32)CC1)N1CCCC1 (mixture of isomers)
3,48 mL/min/kg,Brc1ccc(C2(CC3CCOCC3)c3ccccc3-c3nccn32)cc1 (racemic)
4,36 mL/min/kg,C[C@@H]1CC[C@H](C)N1C(=O)CCC1(c2ccc(Cl)cc2)c2ccccc2-c2nccn21 (mixture of isomers)
5,31 mL/min/kg,CCN(C(=O)CCC1(c2ccc(Cl)cc2)c2ccccc2-c2nccn21)C(C)C (racemic)

# Tested on: not listed separately
# Assay: AUC (0 to infinity) in rat at 10 mg/kg, po
# Type: ADME, organism-based
# Set-up: time infinity, dose 10 mg/kg, route oral
# Conditions: plasma
row,AUC(0-inf),Compound
1,0.18 µM·h,CCN(CC)C(=O)CCC1(c2ccc(Cl)cc2)c2ccccc2-c2nccn21 (racemic)
2,0.425 µM·h,COc1cccc2c1C(CC1CCOCC1)(c1ccc(Cl)cc1)n1ccnc1-2 (stereo not given)
3,1.15 µM·h,CCN(CC)C(=O)CCC1(c2ccc(Cl)cc2)c2c(OC)cccc2-c2nccn21 (stereo not given)

# Tested on: not listed separately
# Assay: AUC (0 to infinity) in rat at 2 mg/kg, po
# Type: ADME, organism-based
# Set-up: time infinity, dose 2 mg/kg, route oral
# Conditions: plasma
row,AUC(0-inf),Compound
1,0.115 µM·h,COc1ccc2c(c1)C(CCC(=O)N1[C@H](C)CC[C@@H]1C)(c1ccc(Cl)cc1)n1ccnc1-2 (stereo not given in full)
2,0.114 µM·h,COc1ccc2c(c1)C(CC1CCOCC1)(c1ccc(Cl)cc1)n1ccnc1-2 (stereo not given)

# Tested on: not listed separately
# Assay: Drug level in rat cerebrospinal fluid at 75 mg/kg, ip after 30 mins
# Type: ADME, organism-based
# Set-up: dose 75 mg/kg, route intraperitoneal
# Conditions: read-out: Drug uptake
# Outline: (§1)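 Compound given to rats at 75 mpk IP as a solution in 25% HPB-cyclodextrin. CSF and plasma sampled at 30 min and 2 h.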
row,concentration at 0.5 h,Compound
1,594 nM,COc1ccc2c(c1)C(CC1CCOCC1)(c1ccc(Cl)cc1)n1ccnc1-2 (stereo not given)

# Tested on: not listed separately
# Assay: Drug level in rat cerebrospinal fluid at 75 mg/kg, ip after 2 hrs
# Type: ADME, organism-based
# Set-up: dose 75 mg/kg, route intraperitoneal
# Conditions: read-out: Drug uptake
# Outline: as §1
row,concentration at 2 h,Compound
1,153 nM,COc1ccc2c(c1)C(CC1CCOCC1)(c1ccc(Cl)cc1)n1ccnc1-2 (stereo not given)

# Tested on: not listed separately
# Assay: Ratio drug level in CSF to plasma in rat at 75 mg/kg, ip
# Type: ADME, organism-based
# Set-up: dose 75 mg/kg, route intraperitoneal
# Conditions: not given
# Outline: as §1
row,Ratio,Compound
1,1%,COc1ccc2c(c1)C(CC1CCOCC1)(c1ccc(Cl)cc1)n1ccnc1-2 (stereo not given)

# Tested on: not listed separately
# Assay: Drug level in plasma of rat at 30 mg/kg, ip measured after 30 mins
# Type: ADME, organism-based
# Set-up: dose 30 mg/kg, route intraperitoneal
# Conditions: not given
# Outline: (§2)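 Compound dosed to rats at 30 mpk IP. Plasma levels measured at 30 min, 1 h and 2 h. Unbound exposures obtained by correcting for plasma free fraction.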
row,concentration at 0.5 h,Compound
1,7800 nM,CCN(CC)C(=O)CCC1(c2ccc(Cl)cc2)c2c(OC)cccc2-c2nccn21 (stereo not given)

# Tested on: not listed separately
# Assay: Drug level in plasma of rat at 30 mg/kg, ip measured after 1 hr
# Type: ADME, organism-based
# Set-up: dose 30 mg/kg, route intraperitoneal
# Conditions: not given
# Outline: as §2
row,concentration at 1 h,Compound
1,5100 nM,CCN(CC)C(=O)CCC1(c2ccc(Cl)cc2)c2c(OC)cccc2-c2nccn21 (stereo not given)

# Tested on: not listed separately
# Assay: Drug level in plasma of rat at 30 mg/kg, ip measured after 2 hrs
# Type: ADME, organism-based
# Set-up: dose 30 mg/kg, route intraperitoneal
# Conditions: not given
# Outline: as §2
row,concentration at 2 h,Compound
1,3000 nM,CCN(CC)C(=O)CCC1(c2ccc(Cl)cc2)c2c(OC)cccc2-c2nccn21 (stereo not given)

# Tested on: Plasma
# Assay: Unbound free concentration in rat plasma at 30 mg/kg, ip measured after 30 mins
# Type: ADME, organism-based
# Set-up: dose 30 mg/kg, route intraperitoneal
# Conditions: in vivo, 0.5 h
# Outline: as §2
row,Cp(f),Compound
1,101 nM,CCN(CC)C(=O)CCC1(c2ccc(Cl)cc2)c2c(OC)cccc2-c2nccn21 (stereo not given)

# Tested on: Plasma
# Assay: Unbound free concentration in rat plasma at 30 mg/kg, ip measured after 1 hr
# Type: ADME, organism-based
# Set-up: dose 30 mg/kg, route intraperitoneal
# Conditions: in vivo
# Outline: as §2
row,Cp(f),Compound
1,66 nM,CCN(CC)C(=O)CCC1(c2ccc(Cl)cc2)c2c(OC)cccc2-c2nccn21 (stereo not given)

# Tested on: Plasma
# Assay: Unbound free concentration in rat plasma at 30 mg/kg, ip measured after 2 hrs
# Type: ADME, organism-based
# Set-up: dose 30 mg/kg, route intraperitoneal
# Conditions: in vivo
# Outline: as §2
row,Cp(f),Compound
1,39 nM,CCN(CC)C(=O)CCC1(c2ccc(Cl)cc2)c2c(OC)cccc2-c2nccn21 (stereo not given)

# Tested on: not listed separately
# Assay: Lipophilicity, log D of the compound by HPLC method
# Type: physicochemical
# Conditions: not given
row,logD,Compound
1,3.2,COc1ccc2c(c1)C(CC1CCOCC1)(c1ccc(Cl)cc1)n1ccnc1-2 (stereo not given)

# Target: T2, Thromboxane A2 receptor (Homo sapiens, UniProt P21731)
# T2 sequence (P21731 whole entry): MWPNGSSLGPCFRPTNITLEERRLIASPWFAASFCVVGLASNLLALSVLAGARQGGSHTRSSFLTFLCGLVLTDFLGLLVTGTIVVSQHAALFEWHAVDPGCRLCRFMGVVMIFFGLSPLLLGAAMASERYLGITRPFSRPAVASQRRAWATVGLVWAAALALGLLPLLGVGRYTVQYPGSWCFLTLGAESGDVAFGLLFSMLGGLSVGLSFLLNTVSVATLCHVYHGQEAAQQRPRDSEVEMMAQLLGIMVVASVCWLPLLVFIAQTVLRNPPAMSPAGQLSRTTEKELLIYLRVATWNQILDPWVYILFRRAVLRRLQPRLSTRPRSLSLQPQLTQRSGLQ
# Assay: Inhibition of thromboxane A2 receptor
# Conditions: not given
row,pIC50,Compound
1,5.15,COc1ccc2c(c1)C(CC1CCOCC1)(c1ccc(Cl)cc1)n1ccnc1-2 (stereo not given)

# Target: not listed separately
# Assay: Inhibition of melatonin receptor
# Conditions: not given
row,pIC50,Compound
1,5.89,COc1ccc2c(c1)C(CC1CCOCC1)(c1ccc(Cl)cc1)n1ccnc1-2 (stereo not given)

# Tested on: not listed separately
# Assay: Inhibition of sodium channel site 2
# Conditions: not given
row,pIC50,Compound
1,5.40,COc1ccc2c(c1)C(CC1CCOCC1)(c1ccc(Cl)cc1)n1ccnc1-2 (stereo not given)

# Target: Cannabinoid receptor 1 (Homo sapiens, UniProt P21554)
# Assay: Inhibition of CB1 receptor
# Conditions: not given
# Sequence of Cannabinoid receptor 1 (P21554 whole entry): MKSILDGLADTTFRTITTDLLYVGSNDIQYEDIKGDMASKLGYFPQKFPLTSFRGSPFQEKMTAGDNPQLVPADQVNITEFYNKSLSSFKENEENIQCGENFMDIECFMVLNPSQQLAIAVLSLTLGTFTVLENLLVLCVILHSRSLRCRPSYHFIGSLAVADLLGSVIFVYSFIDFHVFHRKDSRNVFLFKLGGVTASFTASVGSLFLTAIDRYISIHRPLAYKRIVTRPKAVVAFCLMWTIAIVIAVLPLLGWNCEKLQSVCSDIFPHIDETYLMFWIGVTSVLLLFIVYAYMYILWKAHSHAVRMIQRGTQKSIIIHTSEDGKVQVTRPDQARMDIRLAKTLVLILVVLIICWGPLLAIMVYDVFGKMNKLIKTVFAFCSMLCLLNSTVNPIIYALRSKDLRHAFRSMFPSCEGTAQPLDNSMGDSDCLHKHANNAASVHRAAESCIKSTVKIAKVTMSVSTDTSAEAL
row,pIC50,Compound
1,5.22,CCN(CC)C(=O)CCC1(c2ccc(Cl)cc2)c2c(OC)cccc2-c2nccn21 (stereo not given)
